Laboratory results published in PMC3041911 (Journal of Molecular Neuroscience, 2010).
pIC50: −log10 of the molar value. Several values for one entry are separate records, joined by “and”; a condition that tells them apart may be missing. Equal values may be shown once. Read-outs that look alike come from different tables or passages of the source.

Columns and labels:
[1] = test system: primary chicken telencephalic neurons; experiment: MTT viability assay, primary chicken neurons; assay type: cell-based; conditions: data not shown
How it was run: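 MTT viability assay in primary E8 chicken telencephalic neurons. Neurons were plated at 3×10^5 per poly-D-lysine-coated 96-well in DMEM with 5% Nu Serum, 0.01% gentamicin and 2 mM L-glutamine, kept at 37°C, 5% CO2, and exposed to DMSO-dissolved compound over a concentration range.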

[2] = test system: H4 cells overexpressing human APPK595N/M596L; experiment: MTT viability assay, H4 cells; assay type: cell-based; conditions: data not shown
[3] = test system: Aβ42 levels; conditions: 100 μM; ref Okochi et al. [2006]; cited from earlier work
[4] = test system: Aβ38, Aβ40 and Aβ42 formation in H4 cells overexpressing human APPK595N/M596L; experiment: Aβ secretion assay; assay type: cell-based; conditions: for Emax: Homo sapiens; for Aβ38 E max / Aβ40 E max / Aβ42 E max / pIC50: H4 cells hAPPK595N/M596L, 24 h treatment; for Effect on Aβ species at low nanomolar (sub-inhibitory) concentrations: low nanomolar concentrations (DAPT: 10 nM)
How it was run: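 H4 human neuroglioma line stably transfected with human APP695 K595N/M596L (Swedish) under a CMV/chicken β-actin promoter. Cells were plated at 1×10^4 per 96-well in OptiMEM with 10% FBS, 1% penicillin/streptomycin, 200 μg/ml hygromycin-B and 2.5 μg/ml blasticidin-S. After 48 h the medium was exchanged and cells were dosed for 24 h at 37°C, 5% CO2 with DMSO-dissolved compound at a range of concentrations, vehicle constant.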

[5] = test system: Aβ38, Aβ40 and Aβ42 formation in primary chicken telencephalic neurons; experiment: Aβ secretion assay; assay type: cell-based; conditions: for Aβ38 E max / Aβ40 E max / Aβ42 E max / pIC50: 24 h treatment
How it was run: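 Telencephalic neurons from E8 Lohman Brown chicken embryos, mechanically dissociated through a nylon sieve. Neurons were plated at 1.8×10^6 per poly-D-lysine-coated 24-well in DMEM (4.5 g glucose/l, 5% Nu Serum, 0.01% gentamicin, 2 mM L-glutamine). After 48 h the medium was exchanged and neurons were treated for 24 h at 37°C, 5% CO2 with DMSO-dissolved compound at a range of concentrations, vehicle constant.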

[6] = test system: total Aβ content in brain tissue; conditions: in vivo administration; ref Dovey et al. [2001]; cited from earlier work
[7] = test system: Aβ formation in primary human neuronal cultures; conditions: read-out: IC50 Aβ total, ref Dovey et al. [2001]; cited from earlier work
[8] = H4 cells, 100 μM compound, 24 h, mean ± SEM
[9] = primary chicken neurons, 10 μM compound, 24 h, mean ± SEM
[10] = primary chicken neurons, 50 μM compound, 24 h, mean ± SEM
[11] = H4 cells, 10 μM compound, 24 h, mean ± SEM
[12] = read-out: Aβ38 IC50, primary chicken neurons
[13] = read-out: Aβ40 IC50, primary chicken neurons
[14] = read-out: Aβ42 IC50, primary chicken neurons
[15] = primary chicken neurons, 25 μM compound, 24 h, mean ± SEM

Molecule | Concentration at which toxicity starts (viability assay) [1] | Cell viability (MTT), result in words [2] | Aβ42 level in percent of vehicle-treated cultures [4, 8] | Concentration at which Aβ42 levels start to decline ([4]; H4 cells, 24 h) | Emax ([4]; 24 h, read-out: Aβ42 E max) | Aβ38 level in percent of vehicle-treated cultures [5, 9] | Cell viability (MTT), result in words [1] | Aβ38 E max [4] | Aβ40 E max [4] | Aβ42 E max [4] | pIC50 ([4]; read-out: Aβ38 IC50) | pIC50 ([4]; read-out: Aβ40 IC50) | pIC50 ([4]; read-out: Aβ42 IC50) | Concentration at which Aβ38, Aβ40 and Aβ42 levels start to decline ([5]; primary chicken neurons, 24 h) | Aβ38 E max ([5]; primary chicken neurons) | Aβ40 E max ([5]; primary chicken neurons) | Aβ42 E max ([5]; primary chicken neurons) | pIC50 [5, 12] | pIC50 [5, 13] | pIC50 [5, 14] | further results
O=C(O)c1cc(Oc2ccc([N+](=O)[O-])cc2)cc(Oc2ccc([N+](=O)[O-])cc2)c1 [CW, 3,5-bis(4-nitrophenoxy)benzoic acid] | 150 µM | no cell toxicity | 16.0 ± 1.8% | 50 µM | 100% | 127.9 ± 0.9% |  |  |  |  |  |  |  |  |  |  |  |  |  |  | Effect on Aβ42 levels [3]: reduce Aβ42 levels; Aβ38 level in percent of vehicle-treated cultures [4, 8]: 287.5 ± 31.2%; Aβ42 level in percent of vehicle-treated cultures [5, 9]: 63.6 ± 2.4%; Aβ38 level in percent of vehicle-treated cultures [5, 10]: 159.3 ± 8.0%; Aβ42 level in percent of vehicle-treated cultures [5, 10]: 29.9 ± 1.2%; Concentration at which Aβ42 levels start to decline ([5]; primary chicken neurons, 24 h): 5 µM; Aβ40 content (effect in words) ([5]; primary chicken neurons, up to 50 μM compound): unchanged
CCCC[C@@H](C=O)NC(=O)[C@H](CC(C)C)NC(=O)OCc1ccccc1 [Calpeptin, benzyloxycarbonylleucyl-norleucinal] |  | No toxicity |  |  |  | 31.1 ± 1.8% | No toxicity |  |  |  |  |  |  |  |  |  |  |  |  |  | Aβ38 level in percent of vehicle-treated cultures [4, 11]: 12.9 ± 2.6%; Aβ40 level in percent of vehicle-treated cultures [4, 11]: 35.5 ± 2.2%; Aβ42 level in percent of vehicle-treated cultures [4, 11]: 90.3 ± 6.0%; Effect on Aβ levels up to 1 μM ([4]; H4 cells, up to a concentration of 1 μM): did not evoke any dramatic changes; Emax ([4]; 24 h, read-out: Aβ38 E max): 100%; Emax ([4]; 24 h, read-out: Aβ40 E max): 100%; Aβ40 level in percent of vehicle-treated cultures [5, 9]: 89.9 ± 3.8%; Aβ42 level in percent of vehicle-treated cultures [5, 9]: 259.3 ± 7.3%; Effect on Aβ levels up to 1 μM ([5]; primary chicken neurons, up to a concentration of 1 μM): no effect
COC(=O)[C@@H](NC(=O)[C@H](C)NC(=O)Cc1cc(F)cc(F)c1)c1ccccc1 [DAPM, N-(N-3,5-difluorophenacetyl)-L-alanyl-S-phenylglycine methyl ester] |  | no effect on cell viability |  |  |  |  | no effect on cell viability | 100% | 100% | 100% | 7.70 | 7.64 | 7.59 | 50 nM | 100% | 100% | 100% | 7.21 | 7.00 | 6.97 | Concentration at which Aβ38, Aβ40 and Aβ42 levels start to decline ([4]; H4 cells, 24 h): 50 nM; Effect on Aβ species at low nanomolar (sub-inhibitory) concentrations ([4]; H4 cells): increase of all three Aβ forms; Effect on Aβ species at low nanomolar (sub-inhibitory) concentrations ([5]; primary chicken neurons): no increase in Aβ secretion
C[C@H](NC(=O)Cc1cc(F)cc(F)c1)C(=O)N[C@H](C(=O)OC(C)(C)C)c1ccccc1 [DAPT, N-[N-(3,5-difluorophenacetyl-L-alanyl)]-S-phenylglycine t-butyl ester] |  | not affected |  |  |  |  | not affected | 100% | 100% | 100% | 7.30 | 7.21 | 7.20 and 7.19 | 100 nM | 100% | 100% | 100% | 7.15 | 7.03 | 7.00 | Concentration in brain tissue that reduced total Aβ content [6]: ≥ 200 nM; pIC50 [7]: 6.94; Concentration at which Aβ38, Aβ40 and Aβ42 levels start to decline ([4]; H4 cells, 24 h): 50 nM; Effect on Aβ species at low nanomolar (sub-inhibitory) concentrations ([4]; H4 cells): increased the formation of all three Aβ species; Effect on Aβ species at low nanomolar (sub-inhibitory) concentrations ([5]; primary chicken neurons): no dramatic increase in Aβ levels
CSc1ccc(/C=C2/C(C)=C(CC(=O)O)c3cc(F)ccc32)cc1 [Sulindac sulfide, (Z)-5-fluoro-2-methyl-1-[p-(methylthio)benzylidene]indene-3-acetic acid] | 75 µM |  | 39.3 ± 2.0% | 50 µM | 100% |  |  |  |  |  |  |  |  |  |  |  |  |  |  |  | Concentration at which cell toxicity starts (viability assay) ([2]; minor cell toxicity): 150 µM; Aβ42 level in percent of vehicle-treated cultures ([4]; H4 cells, 50 μM compound, 24 h, mean ± SEM): 75.0 ± 7.1%; Aβ40 production (effect in words) ([4]; H4 cells, 100 μM compound, 24 h): unaltered; Aβ38 level in percent of vehicle-treated cultures [5, 15]: approximately 149.7 ± 6.4%; Aβ42 level in percent of vehicle-treated cultures [5, 15]: 54.7 ± 6.4%; Aβ42 level in percent of vehicle-treated cultures [5, 10]: 25.3 ± 2.1%; Concentration at which Aβ42 levels start to decline ([5]; primary chicken neurons, 24 h): 25 µM
β-secretase inhibitor IV |  | no reduction in cell viability |  |  |  |  | no reduction in cell viability | 88% | 79% | 86% | 7.03 | 6.90 | 6.67 | 5 nM | 91% | 76% | 70% | 8.43 | 8.33 | 8.32 | Potency of BACE-1 inhibition in primary cells relative to H4 cell line ([5]; primary chicken neurons versus H4 cells hAPPK595N/M596L): approximately tenfold more potent; Aβ42 reduction ([5]; primary chicken neurons, inhibitor concentration 25 nM): more than 50%
